Measurements as given in ChEMBL document CHEMBL4819102, “SAR insights into TET2 catalytic domain inhibition: Synthesis of 2-Hydroxy-4-Methylene-pentanedicarboxylates” (Bioorg Med Chem, 2021).
Calls of active or inactive are those of the source. The rule behind the calls is not given here.

What was measured:
THP-1 [1] = assay: Inhibition of TET in human THP-1 cells assessed as reduction in 5hmc/5mc level at 50 uM incubated for 12 hrs by dot blot analysis relative to control; format: cell-based
Summary of the method: (§1)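 THP1 cells at 0.3x10^6/mL exposed 12 h to ester prodrugs (25, 50, 100 µM) with 100 µM sodium ascorbate. Genomic DNA denatured in NaOH/EDTA at 95 °C, two-fold serial dilutions dot-blotted, probed with anti-5hmC and anti-5mC antibodies, and loading checked by methylene blue. Inhibition taken from the 5hmC/5mC ratio; means of at least three experiments, below 5% reported not detected.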

THP-1 [2] = assay: Inhibition of TET in human THP-1 cells assessed as reduction in 5hmc/5mc level at 25 uM incubated for 12 hrs by dot blot analysis relative to control; format: cell-based; summary of the method: as §1
THP-1 [3] = assay: Inhibition of TET in human THP-1 cells assessed as reduction in 5hmc/5mc level at 100 uM incubated for 12 hrs by dot blot analysis relative to control; format: cell-based; summary of the method: as §1
[4] = Inhibition of TET (unknown origin); design: species or system Homo sapiens
[5] = target: T1, Methylcytosine dioxygenase TET2 (Homo sapiens, UniProt Q6N021); assay: Inhibition of recombinant human GST-tagged TET2 (1099 to 1936 residues) expressed in Escherichia coli BL21 (DE3)pLysS assessed as reduction in 5hmc level incubated for 2 hrs by ELISA
[6] = target: T1, Methylcytosine dioxygenase TET2; assay: Binding affinity to human recombinant TET2 (1099 to 1936) catalytic domain assessed as dissociation constant by micro-scale thermophoresis analysis
[7] = target: T2, Methylcytosine dioxygenase TET3 (Homo sapiens, UniProt O43151); assay: Inhibition of recombinant human N-terminal Flag-tagged C-terminal His-tagged TET3 (824 to 1795 residues) expressed in Baculovirus infected Sf9 cells assessed as reduction in 5hmc level incubated for 2 hrs by ELISA
[8] = target: T1, Methylcytosine dioxygenase TET2; assay: Potency index, ratio of IC50 of NOG to IC50 of compound for inhibition of recombinant human GST-tagged TET2 (1099 to 1936 residues) expressed in Escherichia coli BL21 (DE3)pLysS assessed as reduction in 5hmc level incubated for 2 hrs by ELISA
[9] = target: T3, Methylcytosine dioxygenase TET1 (Homo sapiens, UniProt Q8NFU7); assay: Inhibition of recombinant human N-terminal Flag-tagged TET1 (1418 to 2136 residues) expressed in Baculovirus infected Sf9 cells assessed as reduction in 5hmc level incubated for 2 hrs by ELISA
T3 sequence (Q8NFU7 whole entry, the tested form may be a part): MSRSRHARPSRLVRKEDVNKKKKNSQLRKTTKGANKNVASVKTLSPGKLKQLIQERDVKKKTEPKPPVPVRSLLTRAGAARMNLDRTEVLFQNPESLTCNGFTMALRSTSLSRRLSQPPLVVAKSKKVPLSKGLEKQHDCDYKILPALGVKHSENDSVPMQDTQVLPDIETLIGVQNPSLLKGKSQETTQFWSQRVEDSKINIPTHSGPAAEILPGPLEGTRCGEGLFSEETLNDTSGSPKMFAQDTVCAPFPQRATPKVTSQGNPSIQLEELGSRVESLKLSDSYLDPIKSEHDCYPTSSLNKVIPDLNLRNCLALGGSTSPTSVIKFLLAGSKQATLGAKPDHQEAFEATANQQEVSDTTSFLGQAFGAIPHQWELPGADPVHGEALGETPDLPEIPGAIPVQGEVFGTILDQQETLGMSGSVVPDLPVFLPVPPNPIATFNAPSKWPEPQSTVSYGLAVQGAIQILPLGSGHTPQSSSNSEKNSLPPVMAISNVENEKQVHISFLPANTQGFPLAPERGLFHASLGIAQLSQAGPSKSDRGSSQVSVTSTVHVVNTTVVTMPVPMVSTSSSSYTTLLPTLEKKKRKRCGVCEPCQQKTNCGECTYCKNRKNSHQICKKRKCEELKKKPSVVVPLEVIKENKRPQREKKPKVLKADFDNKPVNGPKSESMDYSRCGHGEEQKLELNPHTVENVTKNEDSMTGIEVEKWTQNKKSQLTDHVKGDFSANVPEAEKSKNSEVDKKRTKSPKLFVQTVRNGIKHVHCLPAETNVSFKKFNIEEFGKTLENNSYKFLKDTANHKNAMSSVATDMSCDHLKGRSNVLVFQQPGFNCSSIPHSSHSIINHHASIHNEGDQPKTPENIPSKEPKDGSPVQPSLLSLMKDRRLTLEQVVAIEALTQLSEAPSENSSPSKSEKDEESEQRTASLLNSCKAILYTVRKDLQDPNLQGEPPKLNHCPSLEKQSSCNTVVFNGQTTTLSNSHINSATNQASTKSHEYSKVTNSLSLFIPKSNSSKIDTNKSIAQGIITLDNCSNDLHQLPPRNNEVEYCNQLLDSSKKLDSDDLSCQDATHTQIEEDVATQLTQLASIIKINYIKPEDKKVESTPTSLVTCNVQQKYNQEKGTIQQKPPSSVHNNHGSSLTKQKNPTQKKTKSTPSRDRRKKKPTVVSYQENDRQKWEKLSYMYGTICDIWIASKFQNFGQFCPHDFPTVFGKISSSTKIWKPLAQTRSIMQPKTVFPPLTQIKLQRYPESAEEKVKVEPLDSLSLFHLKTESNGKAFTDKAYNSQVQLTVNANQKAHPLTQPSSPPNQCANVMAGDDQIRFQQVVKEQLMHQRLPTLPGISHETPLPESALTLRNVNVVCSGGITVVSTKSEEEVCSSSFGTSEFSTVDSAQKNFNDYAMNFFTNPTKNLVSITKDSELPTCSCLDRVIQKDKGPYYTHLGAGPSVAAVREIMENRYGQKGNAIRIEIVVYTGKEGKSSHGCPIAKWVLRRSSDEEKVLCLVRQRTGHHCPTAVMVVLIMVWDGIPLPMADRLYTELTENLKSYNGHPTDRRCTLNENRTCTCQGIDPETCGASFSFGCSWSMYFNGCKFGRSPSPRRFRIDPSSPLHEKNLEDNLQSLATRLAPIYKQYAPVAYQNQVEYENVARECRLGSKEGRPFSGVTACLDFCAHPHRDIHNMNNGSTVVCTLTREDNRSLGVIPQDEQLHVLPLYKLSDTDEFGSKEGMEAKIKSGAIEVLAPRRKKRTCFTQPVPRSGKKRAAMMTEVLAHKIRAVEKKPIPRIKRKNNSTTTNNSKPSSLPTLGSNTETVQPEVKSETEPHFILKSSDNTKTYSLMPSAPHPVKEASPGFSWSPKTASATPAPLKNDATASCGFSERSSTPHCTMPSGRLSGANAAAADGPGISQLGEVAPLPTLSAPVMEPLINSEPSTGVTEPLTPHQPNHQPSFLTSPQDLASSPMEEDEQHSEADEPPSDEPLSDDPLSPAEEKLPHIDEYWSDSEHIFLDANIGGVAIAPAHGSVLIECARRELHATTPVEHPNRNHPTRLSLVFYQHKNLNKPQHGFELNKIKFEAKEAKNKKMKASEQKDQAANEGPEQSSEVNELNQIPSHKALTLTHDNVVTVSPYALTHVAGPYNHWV

[10] = target: T1, Methylcytosine dioxygenase TET2; assay: Reversible inhibition of recombinant human GST-tagged TET2 (1099 to 1936 residues) expressed in Escherichia coli BL21 (DE3)pLysS assessed as restoration of enzyme activity in presence of alpha-KG at 20 uM incubated for 2 hrs by ELISA
Summary of the method: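 TET2 catalytic domain (100 nM) preincubated with 12.5 µM inhibitor, then α-KG added at increasing concentrations. Anti-5hmC/HRP detection, TMB read at 450 nm; activity expressed relative.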

[11] = target: T1, Methylcytosine dioxygenase TET2; details: dose 10.0 mM
[12] = target: T3, Methylcytosine dioxygenase TET1; assay: Inhibition of TET1 (unknown origin) at 10 mM in presence of alpha-KG relative to control
[13] = target: T3, Methylcytosine dioxygenase TET1; assay: Inhibition of TET1 (unknown origin) at 50 mM in presence of alpha-KG relative to control
[14] = target: T1, Methylcytosine dioxygenase TET2; details: dose 50.0 mM
[15] = target: T3, Methylcytosine dioxygenase TET1; assay: Inhibition of TET1 (unknown origin)
[16] = target: T2, Methylcytosine dioxygenase TET3; assay: Inhibition of TET3 (unknown origin)

CCOC(=O)C(C)CC(F)(F)C(=O)OCC (centres undefined)
inhibition (THP-1 [1]): 9%
inhibition (THP-1 [2]): 14%
inhibition (THP-1 [3]): 22%

C=C(CC(F)C(=O)OCC)C(=O)OCC (racemic)
inhibition (THP-1 [1]): 11%
inhibition (THP-1 [2]): 9%
inhibition (THP-1 [3]): 41%

COC(=O)C(=O)CC(C)C(=O)OC (centres undefined)
inhibition (THP-1 [1]): < 5%
inhibition (THP-1 [2]): < 5%
inhibition (THP-1 [3]): < 5%

COC(=O)CCC(=O)C(=O)OC
inhibition (THP-1 [1]): < 5%
inhibition (THP-1 [2]): < 5%
inhibition (THP-1 [3]): < 5%

O=C(O)CCC(=O)O [SUCCINIC ACID]
IC50 [4]: 2800 µM

CCOC(=O)C(C)CC(O)C(=O)OCC (racemic)
inhibition (THP-1 [1]): 14%
inhibition (THP-1 [2]): < 5%
inhibition (THP-1 [3]): 41%

O=C(O)/C=C/C(=O)C(=O)O
IC50 [5]: 107 µM

C=C(CC(O)C(=O)O)C(=O)O (centres undefined)
Kd [6]: 0.3 µM
IC50 [7]: 8.8 µM
Ratio IC50 [8]: 2
IC50 [9]: 1.5 µM
inhibition [10]: Active

C=C(C[C@@H](O)C(=O)O)C(=O)O
Ratio IC50 [8]: 2
IC50 [5]: 11 µM

C=C(CC(O)(CC)C(=O)OCC)C(=O)OCC (racemic)
inhibition (THP-1 [1]): 45%
inhibition (THP-1 [2]): 29%
inhibition (THP-1 [3]): 48%

C=C(CC(O)(C(=O)OCC)C(C)C)C(=O)OCC (racemic)
inhibition (THP-1 [1]): 37%
inhibition (THP-1 [2]): 17%
inhibition (THP-1 [3]): 43%

COC(=O)CCC(=O)OC
inhibition (THP-1 [1]): 7%
inhibition (THP-1 [2]): < 5%
inhibition (THP-1 [3]): 15%

O=C(O)/C=C/C(=O)O [FUMARIC ACID]
IC50 [4]: 2400 µM

C=C(CC(O)C(=O)OCC)C(=O)OCC (racemic)
inhibition (THP-1 [1]): 68%
inhibition (THP-1 [2]): 55%
inhibition (THP-1 [3]): 73%

CCOC(=O)C(=O)CC1(C(=O)OCC)CC1
inhibition (THP-1 [1]): 29%
inhibition (THP-1 [2]): 19%
inhibition (THP-1 [3]): 33%

CCC(CC(=O)C(=O)OC)C(=O)OC (centres undefined)
inhibition (THP-1 [1]): < 5%
inhibition (THP-1 [2]): < 5%
inhibition (THP-1 [3]): < 5%

COC(=O)CNC(=O)C(=O)OC
inhibition (THP-1 [1]): 62%
inhibition (THP-1 [2]): 56%
inhibition (THP-1 [3]): 64%

O=C(O)CC[C@@H](O)C(=O)O
inhibition [11]: 33%
inhibition [12]: 28%
inhibition [13]: 47%
IC50 [4]: 6400 µM
inhibition [14]: 83%

O=C(C[C@@H](O)CCc1ccc(O)c(O)c1)O[C@@H]1Cc2c(O)cc(O)cc2C[C@@H]1c1ccc(O)c(O)c1
IC50 [15]: 3.48 µM
IC50 [16]: 2.31 µM

C=C(CC(C)O)C(=O)OCC (racemic)
inhibition (THP-1 [1]): 27%
inhibition (THP-1 [2]): 15%
inhibition (THP-1 [3]): 47%

O=C(O)CNC(=O)C(=O)O [N-OXALYLGLYCINE]
IC50 [4]: 80 µM

C=C(CC(=O)C(=O)OCC)C(=O)OCC
inhibition (THP-1 [1]): 27%
inhibition (THP-1 [2]): < 5%
inhibition (THP-1 [3]): 44%

COC(=O)CCC(O)C(=O)OC (centres undefined)
inhibition (THP-1 [1]): 18%
inhibition (THP-1 [2]): 9%
inhibition (THP-1 [3]): 29%

COC(=O)/C=C/C(=O)C(=O)OC
inhibition (THP-1 [1]): 17%
inhibition (THP-1 [2]): 7%
inhibition (THP-1 [3]): 34%

COC(=O)/C=C/C(=O)OC
inhibition (THP-1 [1]): 21%
inhibition (THP-1 [2]): < 5%
inhibition (THP-1 [3]): 33%

C=C(C[C@H](O)C(=O)O)C(=O)O
Ratio IC50 [8]: 2
IC50 [5]: 10.5 µM

C=C(NC(C)=O)C(=O)OC
inhibition (THP-1 [1]): < 5%
inhibition (THP-1 [2]): < 5%
inhibition (THP-1 [3]): < 5%

O=C(O)CC[C@H](O)C(=O)O
IC50 [4]: 3600 µM

C=C(CC(F)(F)C(=O)OCC)C(=O)OCC
inhibition (THP-1 [1]): 20%
inhibition (THP-1 [2]): 12%
inhibition (THP-1 [3]): 29%

C=C(CC(O)(C(=O)OCC)C(F)(F)F)C(=O)OCC (racemic)
inhibition (THP-1 [1]): 67%
inhibition (THP-1 [2]): 49%
inhibition (THP-1 [3]): 79%

CCOC(=O)C(O)CC1(C(=O)OCC)CC1 (racemic)
inhibition (THP-1 [1]): < 5%
inhibition (THP-1 [2]): < 5%
inhibition (THP-1 [3]): < 5%

CC(C)CC(NC(=O)C(=O)O)C(=O)O (centres undefined)
IC50 [4]: 18.1 µM

C=C(CC(C)(O)C(=O)OCC)C(=O)OCC (racemic)
inhibition (THP-1 [1]): 71%
inhibition (THP-1 [2]): 54%
inhibition (THP-1 [3]): 80%

C=C(CCC(=O)OC)C(=O)OC
inhibition (THP-1 [1]): 7%
inhibition (THP-1 [2]): < 5%
inhibition (THP-1 [3]): 22%

C=C(CC(Cl)C(=O)OC)C(=O)OC (centres undefined)
inhibition (THP-1 [1]): 54%
inhibition (THP-1 [2]): 40%
inhibition (THP-1 [3]): 66%
